Activity calls are given as the source filed them. No cut-off for these calls is given here.
Assays:
[1] = organism: Homo sapiens; test: (§1) Antiproliferative activity against cisplatin-resistant human A2780/CP70 cells measured after 96 hrs by MTT assay; type: functional
In short: (§2)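 Cells kept in DMEM or RPMI 1640 with 10% FBS and 5% penicillin-streptomycin at 37 °C, 5% CO2, seeded at 1 x 10⁴ cells/mL and left 24 h to adhere. Compounds or vehicle added over a concentration range for 96 h, then MTT 4 h; formazan dissolved in DMSO, absorbance read at 540 nm relative to control. IC50 given as mean ± SD of three independent experiments in duplicate.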

[2] = tested on: A2780; test: Cell cycle arrest in cisplatin-sensitive human A2780 cells assessed as increase in DNA fragmentation after 48 hrs by DAPI-staining based assay; type: functional
In short: (§3)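 A2780 cells seeded in T25 flasks, 24 h at 37 °C, then exposed 48 h to vehicle or compound at several concentrations. 1 x 10⁶ cells/mL spun at 400 g for 5 min, resuspended in lysis buffer with DAPI, 5 min at 37 °C, then stabilization buffer added. DNA content read by image cytometry to give sub-G1, G0/G1, S and G2 fractions; mean ± s.e. mean, n = 2.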

[3] = tested on: A2780; test: Cell cycle arrest in cisplatin-sensitive human A2780 cells assessed as increase in accumulation at sub-G0/G1 phase at 10 to 60 uM after 48 hrs by DAPI-staining based assay; type: functional; in short: as §3
[4] = tested on: A2780; test: Antiproliferative activity against cisplatin-sensitive human A2780 cells measured after 96 hrs by MTT assay; type: functional, cell-based; settings: for IC50: A2780, 96 h; in short: as §2
[5] = Selectivity index, ratio of IC50 for human ARPE19 cells to IC50 for cisplatin-resistant human A2780/CP70 cells; type: toxicity; settings: ARPE19 cells versus cisplatin-resistant A2780/CP70 cells, read-out: Ratio IC50
[6] = tested on: ARPE-19; test: Cytotoxicity against human ARPE19 cells measured after 96 hrs by MTT assay; type: cell-based; settings: ARPE-19, 96 h; in short: as §2
[7] = as §1; type: functional; settings: A2780/CP70, 96 h; in short: as §2
[8] = Selectivity index, ratio of IC50 for human ARPE19 cells to IC50 for cisplatin-sensitive human A2780 cells; type: toxicity; settings: ARPE19 cells versus cisplatin-sensitive A2780 cells, read-out: Ratio IC50
[9] = tested on: A2780; test: Cell cycle arrest in cisplatin-sensitive human A2780 cells assessed as accumulation at G0/G1 phase at 10 to 60 uM after 48 hrs by DAPI-staining based assay; type: functional; in short: as §3
[10] = tested on: A2780; test: Cell cycle arrest in cisplatin-sensitive human A2780 cells assessed as increase in accumulation at sub-G0/G1 phase at 5 to 10 uM after 48 hrs by DAPI-staining based assay; type: functional; in short: as §3
[11] = tested on: A2780; test: Cell cycle arrest in cisplatin-sensitive human A2780 cells assessed as accumulation at G0/G1 phase at 5 to 10 uM after 48 hrs by DAPI-staining based assay; type: functional; in short: as §3

Row | Structure (SMILES) | IC50 [4] [nM] | Activity [1] | Activity [2] | Activity [3] | selectivity ratio [5] | IC50 [6] [nM] | IC50 [7] [nM] | selectivity ratio [8] | Activity [9] | Activity [10] | Activity [11] | Activity [4]
1 | CC1=C(CO[Si](C)(c2ccccc2)c2ccccc2)C(=O)O[C@@H]([C@@H](C)[C@H]2CC[C@H]3[C@@H]4C[C@H]5O[C@]56C(O[Si](C)(c5ccccc5)c5ccccc5)C=CC(=O)[C@]6(C)[C@H]4CC[C@]23C)C1 (stereo partly drawn) | – | inactive | – | – | – | – | – | – | – | – | – | –
2 | CCCCCC[Si](CCCCCC)(CCCCCC)OCC1=C(C)C[C@H]([C@@H](C)[C@H]2CC[C@H]3[C@@H]4C[C@H]5O[C@]56[C@@H](O)C=CC(=O)[C@]6(C)[C@H]4CC[C@]23C)OC1=O | – | inactive | – | – | – | – | – | – | – | – | – | inactive
3 | CC1=C(CO)C(=O)O[C@@H]([C@@H](C)[C@H]2CC[C@H]3[C@@H]4C[C@H]5O[C@]56C(=O)C=CC(=O)[C@]6(C)[C@H]4CC[C@]23C)C1 | 7.3 | – | – | – | > 32 | 32 | < 1 | 4.3 | – | – | – | –
4 | CCCCCC[Si](CCCCCC)(CCCCCC)OCC1=C(C)C[C@H]([C@@H](C)[C@H]2CC[C@H]3[C@@H]4C[C@H]5O[C@]56C(=O)C=CC(=O)[C@]6(C)[C@H]4CC[C@]23C)OC1=O | – | inactive | – | – | – | – | – | – | – | – | – | inactive
5 | CCC[Si](CCC)(CCC)OCC1=C(C)C[C@H]([C@@H](C)[C@H]2CC[C@H]3[C@@H]4C[C@H]5O[C@]56[C@@H](O[Si](CCC)(CCC)CCC)C=CC(=O)[C@]6(C)[C@H]4CC[C@]23C)OC1=O | – | inactive | – | – | – | – | – | – | – | – | – | inactive

Continued, in another order:

Row | IC50 [4] [nM] | Structure (SMILES) | Activity [1] | Activity [2] | Activity [3] | selectivity ratio [5] | IC50 [6] [nM] | IC50 [7] [nM] | selectivity ratio [8] | Activity [9] | Activity [10] | Activity [11] | Activity [4]
6 | 17 | CC1=C(CO[Si](C)(C)C(C)(C)C)C(=O)O[C@@H]([C@@H](C)[C@H]2CC[C@H]3[C@@H]4C[C@H]5O[C@]56C(=O)C=CC(=O)[C@]6(C)[C@H]4CC[C@]23C)C1 | – | Dose-dependent effect | Active | 11.3 | 1660 | > 100 | 97.7 | inactive | – | – | –
7 | 47.5 | CC1=C(CO[Si](C)(C)C(C)(C)C)C(=O)O[C@@H]([C@@H](C)[C@H]2CC[C@H]3[C@@H]4C[C@H]5O[C@]56[C@@H](O)C=CC(=O)[C@]6(C)[C@H]4CC[C@]23C)C1 | – | Dose-dependent effect | – | 0.1 | 12.4 | > 100 | 0.3 | – | Active | inactive | –
8 | 2.9 | CC1=C(CO[Si](C)(C)c2ccccc2)C(=O)O[C@@H]([C@@H](C)[C@H]2CC[C@H]3[C@@H]4C[C@H]5O[C@]56[C@@H](O[Si](C)(C)c5ccccc5)C=CC(=O)[C@]6(C)[C@H]4CC[C@]23C)C1 | – | – | – | 10.7 | 309 | 29 | 107 | – | – | – | –
9 | 27 | CCCC[Si](CCCC)(CCCC)OCC1=C(C)C[C@H]([C@@H](C)[C@H]2CC[C@H]3[C@@H]4C[C@H]5O[C@]56[C@@H](O)C=CC(=O)[C@]6(C)[C@H]4CC[C@]23C)OC1=O | – | – | – | 11.8 | 260 | 22 | 9.6 | – | – | – | –
10 | 1.5 | CCCCCCCC[Si](C)(C)OCC1=C(C)C[C@H]([C@@H](C)[C@H]2CC[C@H]3[C@@H]4C[C@H]5O[C@]56[C@@H](O[Si](C)(C)CCCCCCCC)C=CC(=O)[C@]6(C)[C@H]4CC[C@]23C)OC1=O | – | – | – | 12.8 | 318 | 24.9 | 212 | – | – | – | –

Source: ChEMBL document CHEMBL4350962, “Expanding the Chemical Space of Withaferin A by Incorporating Silicon To Improve Its Clinical Potential on Human Ovarian Carcinoma Cells” (J Med Chem, 2019)
